Test results: ChEMBL document CHEMBL4138193, “Novel indole and triazole based hybrid molecules exhibit potent anti-adipogenic and antidyslipidemic activity by activating Wnt3a/β-catenin pathway” (Eur J Med Chem, 2018)
Active and inactive are the calls of the source. The rule behind the calls is not given here.

Columns and labels:
3T3-L1 [1] = assay: Anti-adipogenic activity in mouse differentiated 3T3L1 cells assessed as inhibition of adipogenesis at 20 uM after 20 mins by Oil Red O staining based assay; format: functional
Procedure, shortened: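 3T3-L1 preadipocytes given 20 µM compound with differentiation media. Oil red O stain (20 min) extracted, absorbance at 492 nm measured against MDI+ control, n=3, mean ± SD, Student t test.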

3T3-L1 [2] = assay: Anti-adipogenic activity in mouse 3T3L1 cells assessed as inhibition of adipogenesis after 20 mins by Oil Red O staining based assay; format: functional, cell-based; conditions: 3T3-L1, 20 min
Procedure, shortened: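 3T3-L1 preadipocytes differentiated with compound at 0.1, 1, 3, 10, 30, 100 and 300 µM. Oil red O absorbance read at 492 nm, concentrations log-transformed and fitted by non-linear regression to give IC50. Two to three independent experiments, mean ± SEM.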

Syrian golden hamster [3] = assay: Induction of reverse cholestrol transport in high fat diet-induced dyslipidemia Syrian Golden hamster model assessed as increase in LCAT mRNA expression in liver at 100 mg/kg, po administered for 1 week by qRT-PCR analysis; format: functional, organism-based; conditions: Mesocricetus auratus
Syrian golden hamster [4] = assay: Induction of reverse cholestrol transport in high fat diet-induced dyslipidemia Syrian Golden hamster model assessed as increase in SCARB1 mRNA expression in liver at 100 mg/kg, po administered for 1 week by qRT-PCR analysis; format: functional, organism-based; conditions: Mesocricetus auratus
Syrian golden hamster [5] = assay: Induction of reverse cholestrol transport in high fat diet-induced dyslipidemia Syrian Golden hamster model assessed as decrease in NPCL1 mRNA expression in liver at 100 mg/kg, po administered for 1 week by qRT-PCR analysis; format: functional, organism-based; conditions: Mesocricetus auratus
Syrian golden hamster [6] = assay: Induction of reverse cholestrol transport in high fat diet-induced dyslipidemia Syrian Golden hamster model assessed as decrease in CYP7A1 mRNA expression in liver at 100 mg/kg, po administered for 1 week by qRT-PCR analysis; format: functional, organism-based; conditions: Mesocricetus auratus
Syrian golden hamster [7] = assay: Induction of reverse cholestrol transport in high fat diet-induced dyslipidemia Syrian Golden hamster model assessed as decrease in CETP mRNA expression in liver at 100 mg/kg, po administered for 1 week by qRT-PCR analysis; format: functional, organism-based; conditions: Mesocricetus auratus
Syrian golden hamster [8] = assay: Induction of reverse cholestrol transport in high fat diet-induced dyslipidemia Syrian Golden hamster model assessed as increase in ABCA1 mRNA expression in eWAT at 100 mg/kg, po administered for 1 week by qRT-PCR analysis; format: functional, organism-based; conditions: Mesocricetus auratus
Syrian golden hamster [9] = assay: Induction of reverse cholestrol transport in high fat diet-induced dyslipidemia Syrian Golden hamster model assessed as increase in ABCG8 mRNA expression in eWAT at 100 mg/kg, po administered for 1 week by qRT-PCR analysis; format: functional, organism-based; conditions: Mesocricetus auratus
Syrian golden hamster [10] = assay: Induction of reverse cholestrol transport in high fat diet-induced dyslipidemia Syrian Golden hamster model assessed as increase in ABCG5 mRNA expression in eWAT at 100 mg/kg, po administered for 1 week by qRT-PCR analysis; format: functional, organism-based; conditions: Mesocricetus auratus

Row | SMILES | inhibition at 20 µM (3T3-L1 [1]) [%] | also measured
1 | CC(=O)N(Cc1cccc(F)c1F)Cc1cn(S(=O)(=O)c2ccc(C)cc2)c2ccccc12 | 57.5 | IC50 (3T3-L1 [2]): 17.5 µM
2 | Cc1ccc(S(=O)(=O)n2cc(CN(Cc3cccc(F)c3F)C(=O)C(F)(F)F)c3ccccc32)cc1 | -5.5 | 
3 | COc1ccc(Cn2cc(CN(Cc3cn(S(=O)(=O)c4ccc(C)cc4)c4ccccc34)S(=O)(=O)c3ccc(C)cc3)nn2)cc1 | 1 | 
4 | O=C(N(Cc1cccc(F)c1F)Cc1cn(S(=O)(=O)c2ccc(F)cc2)c2ccccc12)C(F)(F)F | -52.3 | 
5 | Cc1ccc(S(=O)(=O)N(Cc2cn(Cc3ccccc3)nn2)Cc2c(C)c3ccccc3n2S(=O)(=O)c2ccc(C)cc2)cc1 | -5.9 | 
6 | Cc1ccc(S(=O)(=O)N(Cc2cn(Cc3ccccc3Cl)nn2)Cc2cn(S(=O)(=O)c3ccc(C)cc3)c3ccccc23)cc1 | -4.8 | 
7 | Cc1ccc(S(=O)(=O)N(Cc2cn(Cc3ccccc3)nn2)Cc2c(-c3ccccc3)c3ccccc3n2S(=O)(=O)c2ccc(C)cc2)cc1 | 0.03 | 
8 | O=S(=O)(c1ccc(F)cc1)N(Cc1cccc(F)c1F)Cc1cn(S(=O)(=O)c2ccc(F)cc2)c2ccccc12 | -20 | 
9 | Cc1ccc(S(=O)(=O)n2cc(CN(Cc3cn(Cc4cccc(F)c4F)nn3)C(=O)C(F)(F)F)c3ccccc32)cc1 | 31.9 | IC50 (3T3-L1 [2]): 19.1 µM
10 | Cc1ccc(S(=O)(=O)n2cc(CN(Cc3cn(Cc4cc(F)ccc4F)nn3)S(=O)(=O)c3ccccc3)c3ccccc32)cc1 | -6.5 | 
11 | Fc1cccc(CNCc2ccccc2)c1F | -38.5 | 
12 | Cc1ccc(S(=O)(=O)N(Cc2ccccc2)Cc2cccc(F)c2F)cc1 | -35.7 | 
13 | COc1cc(OC)c(Cn2cc(CN(Cc3cn(S(=O)(=O)c4ccc(C)cc4)c4ccccc34)S(=O)(=O)c3ccc(C)cc3)nn2)c(OC)c1 | -22 | 
14 | Cc1ccc(S(=O)(=O)n2cc(CN(Cc3cccc(F)c3F)S(C)(=O)=O)c3ccccc32)cc1 | -3.3 | 
15 | Cc1ccc(S(=O)(=O)n2cc(CN(Cc3ccccc3)Cc3cccc(F)c3F)c3ccccc32)cc1 | -13.1 | 
16 | Cc1ccc(S(=O)(=O)N(Cc2cn(Cc3ccccc3)nn2)Cc2cn(S(=O)(=O)c3ccc(C)cc3)c3ccccc23)cc1 | 3.4 | 
17 | Cc1ccc(S(=O)(=O)n2cc(CN(Cc3cn(Cc4cc(F)ccc4F)nn3)S(C)(=O)=O)c3ccccc32)cc1 | 3.4 | 
18 | COc1ccc(Cn2cc(CN(Cc3cn(S(=O)(=O)c4ccc(C)cc4)c4ccccc34)S(=O)(=O)c3ccc(C)cc3)nn2)c(OC)c1 | 7.6 | 
19 | Fc1cccc(CNCc2c[nH]c3ccccc23)c1F | -1.7 | 
20 | Cc1ccc(S(=O)(=O)n2cc(CNCc3cccc(F)c3F)c3ccccc32)cc1 | 46 | IC50 (3T3-L1 [2]): 30 µM

Row | SMILES | inhibition at 20 µM (3T3-L1 [1]) [%] | also measured
21 | CC(=O)N(Cc1cccc(F)c1F)Cc1cn(S(=O)(=O)c2ccc(F)cc2)c2ccccc12 | 25.8 | IC50 (3T3-L1 [2]): 10.6 µM
22 | COc1ccc(Cn2cc(CN(Cc3cn(S(=O)(=O)c4ccc(C)cc4)c4ccccc34)S(=O)(=O)c3ccc(C)cc3)nn2)c(OC)c1OC | -18 | 
23 | O=S(=O)(c1ccc(F)cc1)N(Cc1ccccc1)Cc1cccc(F)c1F | -81.9 | 
24 | Cc1ccc(S(=O)(=O)N(Cc2cn(Cc3ccc(F)cc3F)nn2)Cc2cn(S(=O)(=O)c3ccc(C)cc3)c3ccccc23)cc1 | 12.3 | 
25 | COc1cc(Cn2cc(CN(Cc3c(-c4ccccc4)c4ccccc4n3S(=O)(=O)c3ccc(C)cc3)S(=O)(=O)c3ccc(C)cc3)nn2)cc(OC)c1OC | -10.9 | 
26 | Cc1ccc(S(=O)(=O)N(Cc2ccc(F)cc2)Cc2cccc(F)c2F)cc1 | -97.7 | 
27 | Cc1ccc(S(=O)(=O)N(Cc2cccc(F)c2F)Cc2cn(S(=O)(=O)c3ccc(F)cc3)c3ccccc23)cc1 | -35 | 
28 | O=C(N(Cc1ccc(F)cc1)Cc1cccc(F)c1F)C(F)(F)F | -39.8 | 
29 | Cc1ccc(S(=O)(=O)N(Cc2cccc(F)c2F)Cc2cn(S(=O)(=O)c3ccc(C)cc3)c3ccccc23)cc1 | -13.9 | 
30 | Cc1ccc(S(=O)(=O)N(Cc2cn(Cc3ccc(F)cc3F)nn2)Cc2c(C)c3ccccc3n2S(=O)(=O)c2ccc(C)cc2)cc1 | -22 | 
31 | Cc1ccc(S(=O)(=O)n2cc(CN(Cc3cn(Cc4ccccc4)nn3)S(=O)(=O)c3ccccc3)c3ccccc32)cc1 | -18 | 
32 | CC(=O)N(Cc1cn(Cc2cccc(F)c2F)nn1)Cc1cn(S(=O)(=O)c2ccc(C)cc2)c2ccccc12 | 39.5 | IC50 (3T3-L1 [2]): 9.1 µM
33 | Cc1ccc(S(=O)(=O)n2cc(CN(Cc3cn(Cc4ccc(F)cc4)nn3)S(=O)(=O)c3ccccc3)c3ccccc32)cc1 | -21 | 
34 | Cc1ccc(S(=O)(=O)n2cc(CN(Cc3cn(Cc4ccc(F)cc4)nn3)S(C)(=O)=O)c3ccccc32)cc1 | -19.5 | 
35 | Cc1ccc(S(=O)(=O)n2c(CN(Cc3cn(Cc4ccc(F)cc4F)nn3)S(C)(=O)=O)c(C)c3ccccc32)cc1 | -20.8 | 
36 | CC(C)OC(=O)C(C)(C)Oc1ccc(C(=O)c2ccc(Cl)cc2)cc1 |  | Activity (Syrian golden hamster [3]): Active; Activity (Syrian golden hamster [4]): Active; Activity (Syrian golden hamster [5]): Active; Activity (Syrian golden hamster [6]): Active; Activity (Syrian golden hamster [7]): Active; Activity (Syrian golden hamster [8]): Active; Activity (Syrian golden hamster [9]): Active; Activity (Syrian golden hamster [10]): Active
37 | Fc1ccc(CNCc2cccc(F)c2F)cc1 | -53.4 | 
38 | O=S(=O)(c1ccc(F)cc1)n1cc(CNCc2cccc(F)c2F)c2ccccc21 | 21 | IC50 (3T3-L1 [2]): 12.4 µM
39 | Cc1ccc(S(=O)(=O)N(Cc2cn(Cc3ccc(F)cc3)nn2)Cc2c(-c3ccccc3)c3ccccc3n2S(=O)(=O)c2ccc(C)cc2)cc1 | -7.6 | 
